PubChem BioAssay
The other results are listed elsewhere or left out. Inconclusive results are not listed. A number with no mark means an inactive call. The source made the active and inactive calls.

How the values were obtained:
[1] = target: Solute carrier family 12 member 5 (Homo sapiens) (UniProt Q9H2X9); test: retest of KCC2 transport modulators without sodium – cell-based, HEK293 KCC2, thallium flux, secondary assay, confirmation (AID 1713;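 active = thallium flux slope above the same plate's solvent-only control mean plus 3 SD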); details: FluoZin2 fluorescence, at 10 µM, hits give high values
How it was run: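 Evaluation: F/F0 slope over 10–20 s post-thallium, baseline-normalized / Material: KCC2-expressing HEK cells / Detection: FluoZin2 fluorescence, 480/540 nm, 1 Hz / Times: 48 min dye loading / Medium: Sodium-free N-methylglucamine chloride buffer / Compound: 10 µM single dose, 0.1% DMSO / Control set: bumetanide and DMSO controls / Probe or stimulus: thallium sulfate stimulus buffer at pH 7.3 / Repeats: duplicates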

[2] = PubChem AID 1714; details: HEK293-KCC2 + bumetanide/ouabain, thallium flux FluoZin2; at 10 µM; hits give high values;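 note: raw slope of fluorescence over initial fluorescence between 10 and 20 s after thallium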
How it was run: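 Test system: HEK cells expressing the K-Cl cotransporter KCC2 | Compound: One dose, 10 µM, 0.1% DMSO | Replication: Duplicates | Evaluation: Normalized thallium flux slope | Detection: FluoZin2-AM (0.5 µM) fluorescence, 480 nm ex/540 nm em, 1 Hz kinetic imaging | Incubation: Overnight culture 37 °C, dye loading 48 min | Reagent: Thallium stimulus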

[3] = target: Solute carrier family 12 member 5 (Homo sapiens) (UniProt Q9H2X9); test: retest of KCC2 transport modulation, ouabain-free – cell-based, HEK293 KCC2, thallium flux, FluoZin2, secondary assay 2, confirmation (AID 1715); details: HEK293-KCC2, thallium flux FluoZin2 fluorescence; at 10 µM; actives lie on both sides; F/F0 rise rate, 10–20 s post-thallium;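 note: raw slope with 0.1% DMSO as baseline and bumetanide as block control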
[4] = compound effects on native HEK Tl+ uptake – HEK cells, counterscreen 1, counter-screen for KCC2 modulator project, confirmation (AID 1716;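 active = thallium flux rate significantly above the same plate's solvent-only control wells, beyond their mean plus 3 SD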); details: HEK293 parental cells, thallium flux FluoZin2, ouabain; at 10 µM; baseline-ratio fluorescence slope, 10–20 s after thallium
[5] = target: Solute carrier family 12 member 5 (Homo sapiens) (UniProt Q9H2X9); test: modulation of KCC2 thallium flux in HEK cells – cell-based, ouabain, retest, confirmation (AID 1717;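 active = thallium flux slope beyond 3 SD from same-plate DMSO control mean in most replicates, usually higher, sometimes lower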;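 note: slope of initial-normalized fluorescence between seconds 10 and 20 after thallium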); details: HEK293-KCC2, thallium flux FluoZin2 fluorescence, at 10 µM, bidirectional: low = inhibitor, high = activator
[6] = native HEK Tl+ uptake effects, second counter-screen – HEK cells, counterscreen 2, counter-screen for KCC2 modulator project, confirmation (AID 1718;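 active = thallium flux slope above the same plate's solvent-control mean plus 3 SD in both duplicate wells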;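 note: run without ouabain in cells lacking the KCC2 cotransporter; slope of fluorescence scaled to its starting value between 10 and 20 s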); details: HEK293 parental, thallium flux FluoZin-2 fluorescence slope; at 10 µM
How it was run: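 Material: parental HEK cells. Medium: HBSS, 20 mM HEPES. Reagent: thallium sulfate stimulus, 12 mM in buffer, pH 7.3. Incubation: overnight cell culture at 37 °C, 48 min dye loading, compound before thallium. Signal: FluoZin-2 fluorescence kinetics. Read-out basis: thallium influx rate. Repeats: Per-replicate slope values.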

Sequence of Solute carrier family 12 member 5 (Homo sapiens) (Q9H2X9 whole entry, looked up): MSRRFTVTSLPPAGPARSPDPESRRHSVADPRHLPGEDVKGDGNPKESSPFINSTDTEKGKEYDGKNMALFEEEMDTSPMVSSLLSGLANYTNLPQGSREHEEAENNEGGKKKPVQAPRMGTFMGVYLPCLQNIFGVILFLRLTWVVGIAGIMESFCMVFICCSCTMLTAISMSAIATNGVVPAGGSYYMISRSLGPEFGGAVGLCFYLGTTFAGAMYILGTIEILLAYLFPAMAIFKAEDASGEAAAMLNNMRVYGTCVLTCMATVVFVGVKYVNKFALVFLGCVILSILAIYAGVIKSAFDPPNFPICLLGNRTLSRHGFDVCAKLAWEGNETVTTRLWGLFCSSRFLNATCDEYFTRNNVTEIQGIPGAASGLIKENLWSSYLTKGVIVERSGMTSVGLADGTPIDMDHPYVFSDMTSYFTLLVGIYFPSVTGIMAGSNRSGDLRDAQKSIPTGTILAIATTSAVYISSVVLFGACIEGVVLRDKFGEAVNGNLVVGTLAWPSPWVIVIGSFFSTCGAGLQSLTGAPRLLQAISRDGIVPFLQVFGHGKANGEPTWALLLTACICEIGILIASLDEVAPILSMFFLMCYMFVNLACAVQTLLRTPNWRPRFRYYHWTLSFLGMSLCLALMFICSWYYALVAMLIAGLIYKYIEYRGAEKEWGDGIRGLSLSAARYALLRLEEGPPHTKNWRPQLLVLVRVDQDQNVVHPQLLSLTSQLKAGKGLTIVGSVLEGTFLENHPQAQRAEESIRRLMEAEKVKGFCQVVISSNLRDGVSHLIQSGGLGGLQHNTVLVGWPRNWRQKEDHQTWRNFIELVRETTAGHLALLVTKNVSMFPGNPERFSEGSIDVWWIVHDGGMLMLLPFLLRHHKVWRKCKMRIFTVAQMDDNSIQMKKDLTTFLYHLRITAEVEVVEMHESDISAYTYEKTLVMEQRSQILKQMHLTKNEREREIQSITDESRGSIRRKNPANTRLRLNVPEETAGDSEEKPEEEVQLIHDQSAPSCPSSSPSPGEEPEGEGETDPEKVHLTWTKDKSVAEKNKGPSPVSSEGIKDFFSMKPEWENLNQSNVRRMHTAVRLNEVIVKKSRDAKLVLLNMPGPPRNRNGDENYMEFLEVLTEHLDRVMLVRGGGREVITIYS

SMILES	normalised thallium flux (F/F0 slope) [1]	normalized thallium flux [2]	normalized thallium flux [3]	thallium flux rate (normalised fluorescence) [4]	raw Tl+ flux slope (below DMSO = inhibition, above = activation) [5]	thallium flux slope [6]
Cc1ccc(OCc2n[nH]c(=S)n2-c2ccc(C)cc2)cc1	0.0109	0.094 (active)	0.0355	0.0134 (active)	–	–
NC(=O)NC(=O)CSc1nc2cc([N+](=O)[O-])ccc2n1-c1cccc(C(F)(F)F)c1	0.00549	0.0122 (active)	0.0326	0.0113 (active)	–	–
COc1ccc(NC(=O)N2CCC(Cc3ccccc3)CC2)cc1	0.00655	0.00529	0.0303	0.00728	0.0137 (active)	–
COc1ccc(Oc2c(Cl)cnn(-c3ccccc3)c2=O)cc1	0.00949	0.0065	0.0314	0.00741	0.0166 (active)	0.00996
COc1ccc(-n2c(=S)[nH]c3sc4c(c3c2=O)CCc2ccccc2-4)cc1	0.0163 (active)	0.0262 (active)	0.0334	0.0162 (active)	0.0311 (active)	–
S=c1nccc(-c2cc(Cl)sc2Cl)[nH]1	0.00959	0.0101 (active)	0.0372	0.0107 (active)	–	–
CCOC(=O)CSc1nnc(CNC(=O)c2cccs2)n1-c1ccccc1	0.00872	0.00583	0.0307	0.00776	0.0178	0.0106
COc1ccc(C(=O)NN(C)c2nc(-c3ccccc3)cc(C)c2S(C)(=O)=O)cc1	0.0121 (active)	0.0071	0.0316	0.00831	0.0204	0.0107
CSc1sc(C(=O)NNC(=O)c2ccc(Cl)cc2)c2c1C=CCC2	0.0166 (active)	0.0484 (active)	0.0343	0.0305 (active)	0.0333 (active)	0.0136 (active)
Cc1c(NC(=O)CSc2cccc3cccnc23)c(=O)n(-c2ccccc2)n1C	0.0141 (active)	0.0374 (active)	0.0314	0.0256 (active)	0.0324 (active)	–
Cc1nnc(SC(C(=O)Nc2cc(Cl)cc(Cl)c2)c2ccccc2)[nH]c1=O (stereo not given)	0.00885	0.00559	0.0302	0.00486 (active)	0.0159 (active)	–
Cc1ccc(N2C(=O)C(Cc3ccccc3)NC2=S)cc1 (stereo not given)	0.00991	0.0247 (active)	0.032	0.0128 (active)	0.0236	–
CCOc1ccccc1C1CC(c2ccc(Cl)cc2)Nc2nc(N)nn21 (stereo not given)	0.0061	0.00475	0.0277	0.00745	0.0177	0.00975
Cc1ccccc1N/N=C/c1ccc(N2CCOCC2)cc1	0.0119 (active)	0.00874 (active)	0.0362	0.00826	0.0234	–
C=CCNC(=S)NNC(=O)COc1c(Cl)cc(Cl)cc1Cl	0.0146 (active)	0.0275 (active)	0.0376	0.0266 (active)	0.03 (active)	–
N#Cc1nc(COc2ccc(-c3ccccc3)cc2)oc1NCc1cccnc1	0.00789	0.00445	0.029	0.00821	0.0173	0.01
COc1cc(NC(=O)c2ccccc2NS(=O)(=O)c2ccc(Cl)s2)cc(OC)c1	0.00642	0.00732	0.0336	0.00377	0.0161 (active)	0.0111
O=C(Nc1nnc(-c2ccccc2)o1)c1cc(-c2cccs2)nc2ccccc12	0.0238 (active)	0.108 (active)	0.0377	0.0864 (active)	0.0747 (active)	0.0185 (active)
CCc1c(SCCC(=O)O)nc2ccccc2c1C	0.00619	0.00439	0.0283	0.00913 (active)	0.0166	0.0104
O=C(Cn1cnc2c(nnn2Cc2ccc(F)cc2)c1=O)NCc1ccc2c(c1)OCO2	0.0157	0.00497	0.0238 (active)	0.00772	0.0137	0.0107

SMILES	normalised thallium flux (F/F0 slope) [1]	normalized thallium flux [2]	normalized thallium flux [3]	thallium flux rate (normalised fluorescence) [4]	raw Tl+ flux slope (below DMSO = inhibition, above = activation) [5]	thallium flux slope [6]
N=c1oc2ccccc2cc1C(=O)N/N=C/c1ccccc1	0.00592 (active)	0.00648	0.0291	0.00736	0.0198 (active)	–
C=CCNC(=S)N/N=C/c1ccc(C)s1	0.0134 (active)	0.0311 (active)	0.0287	0.0119 (active)	0.0521 (active)	–
O=S(=O)(c1ccc(F)cc1)N1CCN(C(=S)NCc2ccco2)CC1	0.0076	0.0054	0.0354	0.00396	0.0185	0.0111
Cc1ccc(/C=N/NC(=S)NC2CCCCC2)o1	0.0109	0.0268 (active)	0.0327	0.0111 (active)	0.0502 (active)	–
CC(C)C1Nc2c(C(=O)O)cccc2C(Nc2ccccc2C(=O)O)C1(C)C (stereo not given)	0.00578	0.00489	0.0236 (active)	0.00619 (active)	0.0131 (active)	–
Cc1ccc(/C=N/NC(=S)Nc2cccc(S(=O)(=O)N(C)C)c2)o1	0.00805	0.0101 (active)	0.028	0.0106 (active)	–	–
CN(C)S(=O)(=O)c1cccc(NC(=S)N/N=C/C(=O)c2ccccc2)c1	0.014 (active)	0.0308 (active)	0.0323	0.0158 (active)	0.0279	0.0129 (active)
CS(=O)(=O)c1sc(C(=O)NC(=S)Nc2ccc(OC(F)(F)F)cc2)c2c1C=CCC2	0.00979	0.0362 (active)	0.0324	0.0134 (active)	0.0498 (active)	–
O=C(N/N=C/c1coc2ccccc2c1=O)c1cc2ccccc2o1	0.0123	0.0194 (active)	0.0374	0.0141 (active)	0.0271 (active)	0.0106
Cc1nc(SCc2ccc(F)cc2)c([N+](=O)[O-])[nH]1	0.00918	0.00631	0.0237 (active)	0.00609	0.0255 (active)	0.00995
COc1ccc(NC(=O)COC(=O)c2ccc(NS(=O)(=O)/C=C/c3ccccc3)cc2)cc1	0.00992	0.00679	0.0304	0.00722	0.0244	–
Cc1ccccc1-c1n[nH]c(=S)n1/N=C/c1ccc(-c2ccccc2Br)o1	0.0093	0.016 (active)	0.0304	0.00991 (active)	–	–
Cc1ccc(C)c(NC(=S)NNC(=O)c2csc(C)c2)c1	0.0109	0.013 (active)	0.034	0.0173 (active)	0.0256 (active)	0.012
CCOc1ccc(C(=O)NCCCN2CCCC2=O)cc1	0.00821	0.00728	0.0335	0.00778	0.0225	0.0108
COC(=O)c1sccc1NC(=O)c1cc(OC)c(OC)c(OC)c1	0.00806	0.00564	0.029	0.00681	0.0198	0.00953
CCc1ccc2nc3sc(C(=O)Nc4nnc(CC)s4)c(N)c3cc2c1	0.00632	0.000813 (active)	0.0241 (active)	0.00534 (active)	0.0132 (active)	–
O=C(COC(=O)c1ccc(Oc2ccccc2)cc1)Nc1nnc(-c2ccccc2)o1	0.00704	0.0517 (active)	0.0474 (active)	0.0357 (active)	0.0424 (active)	0.0346 (active)
NS(=O)(=O)c1ccc(NC(=S)NC(=O)c2cccnc2)cc1	0.00722	0.00594 (active)	0.0316	0.00846	0.019	0.0122
CCCn1c(=S)[nH]c2ccc(C(F)(F)F)cc21	0.00727	0.0987 (active)	0.0617 (active)	0.0842 (active)	0.0775 (active)	0.0576 (active)
